UPR XBP1 act: adaptive UPR (XBP1) activation | actives 0.33% (n = 330,000) | CHO-XBP1 luciferase reporter, IRE1-XBP1 UPR activation, luminescence; percent of tunicamycin response, DMSO as zero | activation, % at 20 µM;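 active = versus positive control, 20 µM dose yields 30% or more activation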
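Assay system: CHO-XBP1 luciferase reporter cells; Schedule: 6 h treatment, 37 °C; Detection: glow luminescence from Steady-Glo reagent; Benchmarks: high control tunicamycin 10 µg/mL final, low control DMSO vehicle only.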
Beta apoptosis: beta cell apoptosis inhibition. protection from apoptosis, % (no concentration beside the values). actives 0.8% (n = 300,000). AID 435005. INS-1E cytokine-induced death, ATP luminescence, 48 h; percent of positive-control rescue, neutral wells zero;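 active = Every replicate reaches about 75%, or at least half do and their mean reaches it too, limit read from the data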;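 note: higher means more ATP so stronger rescue from cytokine killing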
Mdm2 MdmX PPI: inhibitors of human Mdm2/MdmX interaction; actives 3% (n = 330,000); inhibition, % at 8 µM; O15151+Q00987; AID 485346; SaOS-2 split-luciferase Mdm2/MdmX complementation, luminescence;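 active = inhibition of at least 50% at 8 µM in the primary screen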
Target sequence (O15151 whole entry, looked up): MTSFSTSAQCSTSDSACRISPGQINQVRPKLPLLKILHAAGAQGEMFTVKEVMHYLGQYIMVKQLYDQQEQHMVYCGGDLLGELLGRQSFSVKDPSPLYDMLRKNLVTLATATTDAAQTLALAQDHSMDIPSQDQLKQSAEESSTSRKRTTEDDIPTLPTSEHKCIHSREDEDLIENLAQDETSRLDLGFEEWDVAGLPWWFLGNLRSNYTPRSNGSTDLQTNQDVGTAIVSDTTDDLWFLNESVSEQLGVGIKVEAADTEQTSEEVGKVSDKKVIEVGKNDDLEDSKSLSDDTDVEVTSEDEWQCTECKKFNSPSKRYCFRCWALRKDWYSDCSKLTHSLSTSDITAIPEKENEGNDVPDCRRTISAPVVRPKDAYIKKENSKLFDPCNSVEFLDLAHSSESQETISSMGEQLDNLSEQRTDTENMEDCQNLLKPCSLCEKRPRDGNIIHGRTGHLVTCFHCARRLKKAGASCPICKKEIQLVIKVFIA
Target sequence (Q00987 whole entry, looked up): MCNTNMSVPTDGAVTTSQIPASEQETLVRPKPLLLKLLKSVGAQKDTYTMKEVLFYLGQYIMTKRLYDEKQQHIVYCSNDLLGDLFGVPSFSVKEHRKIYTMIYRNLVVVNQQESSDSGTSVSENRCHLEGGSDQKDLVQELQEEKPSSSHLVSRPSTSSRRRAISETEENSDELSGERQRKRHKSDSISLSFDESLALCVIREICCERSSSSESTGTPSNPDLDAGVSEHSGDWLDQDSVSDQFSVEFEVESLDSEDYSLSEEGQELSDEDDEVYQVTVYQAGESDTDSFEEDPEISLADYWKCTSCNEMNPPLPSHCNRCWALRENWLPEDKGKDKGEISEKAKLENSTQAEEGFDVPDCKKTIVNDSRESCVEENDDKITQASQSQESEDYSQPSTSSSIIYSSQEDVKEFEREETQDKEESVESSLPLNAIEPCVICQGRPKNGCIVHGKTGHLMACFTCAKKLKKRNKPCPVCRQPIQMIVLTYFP
CSC inhib: cancer stem cell inhibition | inhibition, % at 7.5 µM | AID 2717 | actives 1.1% (n = 300,000) | cancer stem cell-like cells viability, luminescence; in the data active = inhibition above about 75%; tested in HMLE shEcad cells
SKKanGAS inh: inhibitors of SKKanGAS S. pyogenes growth in kanamycin (SK-promoter or general growth effect). BacTiter-Glo, 6 h. inhibition, % at 7.5 µM. actives 1.3% (n = 300,000);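 active = mean replicate score, as percent of positive control median, at least 50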;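 note: strain carries kanamycin resistance gene driven by streptokinase promoter and grows in 40 µg/ml kanamycin; loss of luminescence reflects streptokinase promoter inhibition or plain growth inhibition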
UPR CHOP act: apoptotic UPR (CHOP) activation; activation, % at 10 µM; CHO-CHOP luciferase reporter, luminescence; percent of tunicamycin response over DMSO baseline; actives 0.34% (n = 330,000); AID 449763;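 active = at 10 µM dose, activation of 40% or more, normalized to positive control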
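Test system: CHO CHOP reporter cells. Input: 500 CHO-CHOP cells per well. Medium: F12 with 10% FBS. Technique: luciferase luminescence. Measure: percent activation relative to tunicamycin control. Dosing: 10 µM compound, 0.5% DMSO. Timing: 16-18 h cell attachment, then 6 h compound exposure, 37 °C.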
Of the large screens only hits and unclear results are named; the others gave an inactive call. Shown are actives, neighbours in structure and some others; about 4.8% of the full set was active somewhere.

CC(C)CC(=O)Nc1nnc(S(=O)(=O)Nc2ccccc2)s1	none
N#CC1(NC(=O)COC(=O)c2nccnc2N)CCCCC1	none
CCOc1ccc(N(Cc2cc3cc(C)ccc3[nH]c2=O)S(=O)(=O)c2ccccc2)cc1	none
Cc1ccc(Cl)cc1N1CCN(CC(=O)NC2CCCc3ccccc32)CC1 (stereo not given)	CSC inhib 78
O=C(Nc1ccccc1C(=O)NC1CCCCC1)c1ccccc1	none
CCOc1ccccc1C(=O)Nc1cc(Cl)ccc1O	SKKanGAS inh 54 (no result: CSC inhib)
O=C(Nc1cnn(C23CC4CC(CC(C4)C2)C3)c1)c1cc(-c2ccccc2)on1	CSC inhib 81
COc1ccccc1N(C(=O)c1ccco1)C(C(=O)NC1CCCC1)c1ccc(N2CCOCC2)cc1 (stereo not given)	none
C=CCSc1nnc(NC(=O)CCN2C(=O)C3CC=CCC3C2=O)s1 (stereo not given)	none (no result: CSC inhib, SKKanGAS inh)
COc1cc(C(=O)NNC(=S)NC(=O)c2ccc(F)cc2)cc(OC)c1OC	SKKanGAS inh 82.7
Cc1ccc(S[C@@H](CCN2CC[C@H](C(C)(C)C)CCC2=O)c2ccccc2)cc1	CSC inhib 108, SKKanGAS inh 76
CCCOc1ccc(C(=O)NNC(=S)NC(=O)CC)cc1	SKKanGAS inh 106
Cc1cc(C)n(-c2nc(SCC(=O)O)c3c4c(sc3n2)CCCC4)n1	SKKanGAS inh 57
CC1=C(C#N)c2nc(N)c(C#N)c(C)c2/C1=C\c1ccc(C)cc1	SKKanGAS inh 71 (no result: Beta apoptosis)
Cc1ccc(C(=O)OCC(=O)Nc2ccccc2C(F)(F)F)cc1S(=O)(=O)N1CCCCC1	none (no result: Beta apoptosis, CSC inhib, SKKanGAS inh)
CCc1cc(-c2n[nH]c(C)c2-c2ccccc2Cl)c(O)cc1OC	CSC inhib 102.5, SKKanGAS inh inconclusive
COCCN(C(=O)CSc1nnc(-c2cccc(F)c2)n1N)c1c(N)n(CC(C)C)c(=O)[nH]c1=O	none
CCN(CC)CCCNC(=O)c1cc2c(Cl)nc3ccccc3c2s1	CSC inhib 77
C/C(=N\NC(=O)COc1ccc(C)cc1C(C)C)c1cc2ccccc2o1	SKKanGAS inh 57 (no result: CSC inhib)
Cc1ccn2c(NC3CCCCC3)c(-c3cccc(-c4cccc(Cl)c4)c3)nc2c1	CSC inhib 102
Cc1ccc2nc(-c3ccc(NS(=O)(=O)c4ccc(F)cc4)cc3)sc2c1	SKKanGAS inh 76 (no result: CSC inhib)
CC(=O)N1CCCc2cc(S(=O)(=O)N3CCCC(C(=O)Nc4ccccc4C)C3)ccc21 (stereo not given)	none
CC1CCc2c(sc(NC(=O)c3cccn3C)c2C(N)=O)C1 (stereo not given)	none (no result: SKKanGAS inh)
C=CCOC(=O)Cn1cnc2c(sc3nc(C)cc(C)c32)c1=O	none
Cc1cc(C)nc(N/N=C2/CCCC/C2=C\c2ccccc2)n1	Beta apoptosis 77.8
CCC(=O)c1ccc(OCC(=O)N2CCN(S(=O)(=O)c3ccc(Cl)s3)CC2)cc1	none (no result: CSC inhib, SKKanGAS inh)
O=C(Nc1cc(C(F)(F)F)ccc1N1CCCCC1)c1ccco1	none
Oc1ccccc1-c1nc2c3ccccc3c3ccccc3c2[nH]1	SKKanGAS inh 86 (no result: UPR XBP1 act, Mdm2 MdmX PPI, UPR CHOP act)
CC(C)Oc1ccccc1/C=N/NC(=O)c1ccc(F)cc1	none
O=C(OCc1ccccc1)c1ccc2c(c1)-c1ccccc1C2=O	SKKanGAS inh 55
COc1cccc(/C=N/NC(=O)CNC(=O)c2cccs2)c1O	Beta apoptosis 86.0
COc1ccc(-n2c(C)nnc2SCC(=O)Nc2ccccc2F)cc1	none
CCCCCCCCCCOC(=O)C[N+](C)(C)C/C=C(/C)Cl	Beta apoptosis 113.4
O=C(Nc1cccc(Cl)c1N1CCCC1)c1cccc(-c2cc3ccccc3oc2=O)c1	CSC inhib 84.5
CCN(CC)C(=O)COCc1cc(-c2ccc3c(c2)OCO3)on1	none
Cc1ccc(NNC(=O)c2cc(C)on2)c(C)c1	none
CC(C)OC(=O)c1c(NS(=O)(=O)c2ccccc2)sc2c1CCCC2	SKKanGAS inh 97
O=C(Nc1nnc(-c2ccc(Cl)cc2)o1)c1nc2ccccc2s1	CSC inhib 99, SKKanGAS inh 94
CCCC1(c2ccccc2)NC(=O)N(CC(=O)Nc2cc(OC)cc(OC)c2)C1=O (stereo not given)	none (no result: CSC inhib)
Cc1ccccc1-c1cc(-c2ccccc2O)n[nH]1	SKKanGAS inh 55
FC(F)(F)c1cc(N2CCNCC2)c2ccccc2n1	none
O=C1CC(NS(=O)(=O)c2ccccc2F)CN1c1ccc2c(c1)OCCO2 (stereo not given)	none (no result: Beta apoptosis)
Cc1cc(NCCCn2ccnc2)n2nc(C)c(-c3ccc(Cl)cc3)c2n1	CSC inhib 124.7
CC1=C(C)/C(=N\OS(=O)(=O)c2ccc(C)cc2)C=CC1=O	Beta apoptosis 106, CSC inhib 89 (no result: UPR XBP1 act, Mdm2 MdmX PPI, SKKanGAS inh, UPR CHOP act)
O=C(Nc1ccccc1C(=O)N1CCCCC1)c1cccs1	none
C=CCNC(=S)NNC(=O)c1ccc(OCCC)cc1	none
CN1CCN(c2ccc(C(=O)c3ccccc3)cc2[N+](=O)[O-])CC1	CSC inhib 83
O=C(Cc1ccc(Cl)cc1)NNC(=S)NC(=O)c1cccs1	SKKanGAS inh 82
CC(=O)CSc1nc2ccc(Nc3nc(N4CCOCC4)nc(N4CCOCC4)n3)cc2s1	none
O=C(Nc1nnc(-c2cccs2)o1)c1cccc(F)c1	SKKanGAS inh 85
C[C@@H]1CCC(=O)N(CC[C@H](Sc2ccc(Br)cc2)c2ccccc2)CC1	CSC inhib 97 (no result: SKKanGAS inh)
CCOC(=O)C1=C(N)c2ccccc2CC1C1CCCC1 (stereo not given)	SKKanGAS inh 55
Cc1noc(C)c1NC(=O)Nc1ccc2c(c1)C(=O)N([C@H](C)CO)C[C@H](C)[C@@H](CN(C)C(=O)NC1CCCCC1)O2	none (no result: SKKanGAS inh)
CC1CCCCC1NC(=O)c1cccc(S(=O)(=O)N2CCN(Cc3ccccc3)CC2)c1 (stereo not given)	none
Cc1cc(F)ccc1S(=O)(=O)Nc1ccccc1C(=O)Nc1ncn[nH]1	none
CCC(=O)NC(c1ccco1)c1cc(Cl)c2cccnc2c1OC (stereo not given)	none (no result: SKKanGAS inh)
O=C(Nc1ccccc1)c1nc2ccccc2s1	none
COc1ccccc1Sc1nc(-c2ccccn2)ncc1OC	SKKanGAS inh 83
COc1cccc(C(=O)Oc2ccc(/C=N/Nc3ccc(C(=O)O)cc3)cc2OC)c1	SKKanGAS inh 55

Source: PubChem BioAssay
